Calls of active or inactive are those of the source. The calls are words filed in the database; no cut-off is given here.
Tests used:
Jurkat [1] = assay: Cytotoxicity against human Jurkat cells assessed as cell viability at 10 uM measured after 48 hrs by WST-1 assay relative to control; assay type: functional; details: read-out: Activity
Method in brief: (§1)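 Ten-line human panel (9 cancer, 1 non-cancerous). Cells were seeded at a pre-established optimal density (500–30 × 10³ per well) and settled overnight. Compounds came from 10 mM DMSO stocks and were tested at two concentrations. WST-1 readout followed the manufacturer's protocol at the end of cultivation. Viability is expressed as % of untreated control cells, mean of three independent experiments.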

MOLT-4 [2] = assay: Cytotoxicity against human MOLT-4 cells assessed as cell viability at 10 uM measured after 48 hrs by WST-1 assay relative to control; assay type: functional; details: read-out: Activity; method in brief: as §1
A549 [3] = assay: Cytotoxicity against human A549 cells assessed as cell viability at 10 uM measured after 48 hrs by WST-1 assay relative to control; assay type: functional; details: read-out: Activity; method in brief: as §1
HT-29 [4] = assay: Cytotoxicity against human HT-29 cells assessed as cell viability at 10 uM measured after 48 hrs by WST-1 assay relative to control; assay type: functional; details: read-out: Activity; method in brief: as §1
PANC-1 [5] = assay: Cytotoxicity against human PANC-1 cells assessed as cell viability at 10 uM measured after 48 hrs by WST-1 assay relative to control; assay type: functional; details: read-out: Activity; method in brief: as §1
A2780 [6] = assay: Cytotoxicity against human A2780 cells assessed as cell viability at 10 uM measured after 48 hrs by WST-1 assay relative to control; assay type: functional; details: read-out: Activity; method in brief: as §1
HeLa [7] = assay: Cytotoxicity against human HeLa cells assessed as cell viability at 10 uM measured after 48 hrs by WST-1 assay relative to control; assay type: functional; details: read-out: Activity; method in brief: as §1
MCF7 [8] = assay: Cytotoxicity against human MCF7 cells assessed as cell viability at 10 uM measured after 48 hrs by WST-1 assay relative to control; assay type: functional; details: read-out: Activity; method in brief: as §1
SAOS-2 [9] = assay: Cytotoxicity against human SAOS-2 cells assessed as cell viability at 10 uM measured after 48 hrs by WST-1 assay relative to control; assay type: functional; details: read-out: Activity; method in brief: as §1
[10] = Cytotoxicity against human MRC5 cells assessed as cell viability at 10 uM measured after 48 hrs by WST-1 assay relative to control; assay type: cell-based; details: read-out: Activity; method in brief: as §1
Jurkat [11] = assay: Cytotoxicity against human Jurkat cells assessed as cell viability at 100 uM measured after 48 hrs by WST-1 assay relative to control; assay type: functional; details: read-out: Activity; method in brief: as §1
MOLT-4 [12] = assay: Cytotoxicity against human MOLT-4 cells assessed as cell viability at 100 uM measured after 48 hrs by WST-1 assay relative to control; assay type: functional; details: read-out: Activity; method in brief: as §1
A549 [13] = assay: Cytotoxicity against human A549 cells assessed as cell viability at 100 uM measured after 48 hrs by WST-1 assay relative to control; assay type: functional; details: read-out: Activity; method in brief: as §1
HT-29 [14] = assay: Cytotoxicity against human HT-29 cells assessed as cell viability at 100 uM measured after 48 hrs by WST-1 assay relative to control; assay type: functional; details: read-out: Activity; method in brief: as §1
PANC-1 [15] = assay: Cytotoxicity against human PANC-1 cells assessed as cell viability at 100 uM measured after 48 hrs by WST-1 assay relative to control; assay type: functional; details: read-out: Activity; method in brief: as §1
A2780 [16] = assay: Cytotoxicity against human A2780 cells assessed as cell viability at 100 uM measured after 48 hrs by WST-1 assay relative to control; assay type: functional; details: read-out: Activity; method in brief: as §1
HeLa [17] = assay: Cytotoxicity against human HeLa cells assessed as cell viability at 100 uM measured after 48 hrs by WST-1 assay relative to control; assay type: functional; details: read-out: Activity; method in brief: as §1
MCF7 [18] = assay: Cytotoxicity against human MCF7 cells assessed as cell viability at 100 uM measured after 48 hrs by WST-1 assay relative to control; assay type: functional; details: read-out: Activity; method in brief: as §1
SAOS-2 [19] = assay: Cytotoxicity against human SAOS-2 cells assessed as cell viability at 100 uM measured after 48 hrs by WST-1 assay relative to control; assay type: functional; details: read-out: Activity; method in brief: as §1
[20] = Cytotoxicity against human MRC5 cells assessed as cell viability at 100 uM measured after 48 hrs by WST-1 assay relative to control; assay type: cell-based; details: read-out: Activity; method in brief: as §1
A549 [21] = assay: Cytotoxicity against human A549 cells assessed as reduction in cell viability incubated for 24 hrs by MTT assay; assay type: functional, cell-based; details: A549, 24 h
Method in brief: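 A-549 cells in DMEM with 10% FBS and 1% penicillin-streptomycin were attached overnight. Compounds were prepared in PBS and serially diluted in DMEM, then incubated 24 h. Viability was read by colorimetric MTT reduction against an untreated control on each plate (100%). IC50 came from four-parameter nonlinear regression of the log concentration-response curve, mean ± SEM. MTC is the highest concentration not differing from control (t-test).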

A549 [22] = assay: Cytotoxicity against human A549 cells assessed as maximum tolerated concentration incubated for 24 hrs by MTT assay; assay type: functional
Method in brief: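 A-549 cells in DMEM with 10% FBS and 1% penicillin-streptomycin, left to attach overnight. Compounds made up in PBS, serially diluted in DMEM, incubated 24 h, then viability read by MTT reduction against untreated controls on each plate. MTC taken as the highest concentration showing no significant difference from non-treated control (t-test).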

MOLT-4 [23] = assay: Radioprotective activity against gamma irradiation-induced apoptosis in human MOLT-4 cells assessed as viable cells at 100 uM pretreated with compound for 1 hr followed by gamma irradiation and measured after 24 hrs by annexinV/propidium iodide staining based flow cytometry (reference value: 40 %); assay type: functional; details: MOLT-4, light or radiation study, time 25 hrs, read-out: Activity
[24] = Toxicity in C57Bl/6 mouse assessed as mouth death at 100 mg/kg, ip measured after 30 days; assay type: organism-based; details: in vivo, 720 h, time 30 day
Method in brief: (§2)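 Safety in C57Bl/6 mice (27 ± 3 g) given a single 100 mg/kg i.p. injection without irradiation. Deaths, adverse effects and body weight followed over 30 days against an untreated control group. Weight reported as change from day 0.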

[25] = Toxicity in C57Bl/6 mouse assessed as adverse effects at 100 mg/kg, ip measured after 30 days; assay type: organism-based; details: in vivo, 720 h, time 30 day; method in brief: as §2
[26] = Toxicity in C57Bl/6 mouse assessed as average body weight at 100 mg/kg, ip and measured immediately (reference value: 26.3 +/- 2.4 g); assay type: organism-based; details: in vivo
[27] = Toxicity in C57Bl/6 mouse assessed as average body weight at 100 mg/kg, ip measured after 30 days (reference value: 27 +/ 3.2 g); assay type: organism-based; details: in vivo, 720 h, time 30 day
[28] = Toxicity in C57Bl/6 mouse assessed as change in body weight at 100 mg/kg, ip measured after 30 days (reference value: 103 +/- 12 %); assay type: organism-based; details: in vivo, 720 h, time 30 day
Mus musculus [29] = assay: Radioprotective activity in C57Bl/6 mouse assessed as median survival time at 100 mg/kg, ip administered 5 min prior to gamma-irradation at 8.5 Gy and measured after 30 days (reference value: 12 days); assay type: functional
Mus musculus [30] = assay: Radioprotective activity in C57Bl/6 mouse assessed as average body weight at 100 mg/kg, ip administered 5 min prior to gamma-irradation at 8.5 Gy and measured immediately (reference value: 25.4 +/- 2.6 g); assay type: functional
Mus musculus [31] = assay: Radioprotective activity in C57Bl/6 mouse assessed as average body weight at 100 mg/kg, ip administered 5 min prior to gamma-irradation at 8.5 Gy and measured after 30 days; assay type: functional
Mus musculus [32] = assay: Radioprotective activity in C57Bl/6 mouse assessed as body weight gain at 100 mg/kg, ip administered 5 min prior to gamma-irradation at 8.5 Gy measured after 30 days relative to control; assay type: functional
Mus musculus [33] = assay: Radioprotective activity in C57Bl/6 mouse assessed as increase in absolute B-lymphocytes at 100 mg/kg, ip pretreated with compound for 5 min followed by gamma irradiation at 8.5 Gy and measured after 30 days by flow cytometry; assay type: functional, organism-based
Method in brief: (§3)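 C57Bl/6 mice receive 100 mg/kg i.p. 5 min before a single 8.5 Gy ⁶⁰Co γ dose. At 7, 12 and 30 days post-irradiation, 100 µl peripheral blood is stained with anti-CD3ε, CD19 and NK1.1 antibodies for 30 min at 4 °C in the dark. Samples are washed twice and analysed by flow cytometry for T, B and NK cells. Mean ± SEM.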

Mus musculus [34] = assay: Radioprotective activity in C57Bl/6 mouse assessed as increase in absolute T-lymphocytes at 100 mg/kg, ip pretreated with compound for 5 min followed by gamma irradiation at 8.5 Gy and measured after 30 days by flow cytometry; assay type: functional, organism-based; method in brief: as §3
Mus musculus [35] = assay: Radioprotective activity in C57Bl/6 mouse assessed as increase in absolute NK population at 100 mg/kg, ip pretreated with compound for 5 min followed by gamma irradiation at 8.5 Gy and measured after 30 days by flow cytometry; assay type: functional, organism-based; method in brief: as §3

COc1ccccc1OCC(O)CN1CCN(CCO)CC1 (stereo not given)
viability at 10 µM (Jurkat [1]): 106% | viability at 10 µM (MOLT-4 [2]): 100% | viability at 10 µM (A549 [3]): 91% | viability at 10 µM (HT-29 [4]): 93% | viability at 10 µM (PANC-1 [5]): 100% | viability at 10 µM (A2780 [6]): 100% | viability at 10 µM (HeLa [7]): 93% | viability at 10 µM (MCF7 [8]): 99% | viability at 10 µM (SAOS-2 [9]): 106% | viability at 48 h, 10 µM [10]: 90% | viability at 100 µM (Jurkat [11]): 86% | viability at 100 µM (MOLT-4 [12]): 76% | viability at 100 µM (A549 [13]): 109% | viability at 100 µM (HT-29 [14]): 143% | viability at 100 µM (PANC-1 [15]): 115% | viability at 100 µM (A2780 [16]): 78% | viability at 100 µM (HeLa [17]): 99% | viability at 100 µM (MCF7 [18]): 95% | viability at 100 µM (SAOS-2 [19]): 82% | viability at 48 h, 100 µM [20]: 109% | IC50 (A549 [21]): 9.27 mM | MTD (A549 [22]): 1.56 mM | viability at 100 µM (MOLT-4 [23]): 59% | Activity [24]: Non-Toxic | Activity [25]: Non-Toxic | Activity [26]: 27.9 g | Activity [27]: 28.5 g | Activity [28]: 102% | MST (Mus musculus [29]): 13 days | Activity (Mus musculus [30]): 26.8 g | Activity (Mus musculus [31]): 27.6 g | Activity (Mus musculus [32]): 102% | Activity (Mus musculus [33]): Active | Activity (Mus musculus [34]): Active | Activity (Mus musculus [35]): Active
